Reference: paper PMC3159870 (European journal of nuclear medicine and molecular imaging, 2010)
Like-named read-outs stand apart in the source and are kept apart here.

Assays:
TSPO [1] = experiment: in vivo affinity ratio from slope of regression of regional VT/fP; set-up: species or system human; settings: VT/fP values in ten brain regions
TSPO [2] = settings: monkey brain; cited from earlier work
plasma free fraction = type: in vitro ADME, human; settings: eight subjects
[3] = kinetics of radioligand in plasma and brain after bolus intravenous injection; type: in vivo, human
[4] = radiation exposure; cited from earlier work
TSPO [5] = type: in vivo, human
Outline: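 Eight healthy volunteers (2 women, 6 men; 32±11 y), each scanned once with each aryloxyanilide radioligand (18F: 170±26 MBq; 11C: 567±84 MBq; i.v. bolus). Dynamic PET on GE Advance. Radial arterial plasma parent separated by radio-HPLC gave the input function. VT fitted from the first 120 min, then divided by per-scan fP. Ten regions; mean ± SD; repeated-measures ANOVA.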

TSPO [6] = settings: human brain tissue; cited from earlier work
TSPO [7] = experiment: in vitro affinity for TSPO in human brain tissue; type: binding; settings: PBR06 relative to PBR28
[8] = octanol/phosphate buffer, pH 7.4; cited from earlier work
TSPO [9] = type: binding, human; settings: membranes of white blood cells
[10] = mean of ten brain regions, eight subjects, 120 min data

Q: Which results are given for COc1ccc(OC)c(CN(C(=O)C[18F])c2ccccc2Oc2ccccc2)c1 [^18F-PBR06]?
A: 95% confidence interval of slope (in vivo affinity ratio) (TSPO [1]): 0.89–1.84; specific binding as part of total uptake (TSPO [2]): greater than 90%; plasma free fraction (fP) (plasma free fraction): 2.2±0.6%; time of peak brain uptake of radioactivity ([3]; human brain, after injection): ≤ 5 min; time of peak plasma concentration of total parent radioligand ([3]; human plasma, after injection): ≤ 2 min; peak concentration of brain uptake ([3]; mean of ten regions in eight subjects): 1.2 SUV; peak concentration of brain uptake, range ([3]; range, ten regions in eight subjects): 1.0–1.6 SUV; effective dose [4]: 18.5 µSv/MBq; VT (TSPO [5]; Anterior cingulate): 2.05±0.42 ml × cm^−3; VT/fP (TSPO [5]; Anterior cingulate): 97.7±21.5 ml × cm^−3; VT (TSPO [5]; Caudate): 1.72±0.28 ml × cm^−3; VT/fP (TSPO [5]; Caudate): 83.2±20.3 ml × cm^−3; VT (TSPO [5]; Cerebellum): 2.26±0.61 ml × cm^−3; VT/fP (TSPO [5]; Cerebellum): 108.0±33.4 ml × cm^−3; VT (TSPO [5]; Frontal cortex): 2.10±0.40 ml × cm^−3; VT/fP (TSPO [5]; Frontal cortex): 100.3±22.6 ml × cm^−3; VT (TSPO [5]; Medial temporal cortex): 2.05±0.46 ml × cm^−3; VT/fP (TSPO [5]; Medial temporal cortex): 97.7±22.8 ml × cm^−3; VT (TSPO [5]; Occipital cortex): 2.17±0.40 ml × cm^−3; VT/fP (TSPO [5]; Occipital cortex): 104.0±24.3 ml × cm^−3; VT (TSPO [5]; Parietal cortex): 2.10±0.39 ml × cm^−3; VT/fP (TSPO [5]; Parietal cortex): 100.3±20.4 ml × cm^−3; VT (TSPO [5]; Putamen): 1.98±0.36 ml × cm^−3; VT/fP (TSPO [5]; Putamen): 94.8±21.2 ml × cm^−3; VT (TSPO [5]; Temporal cortex): 2.24±0.43 ml × cm^−3; VT/fP (TSPO [5]; Temporal cortex): 107.4±27.7 ml × cm^−3; VT (TSPO [5]; Thalamus): 2.37±0.44 ml × cm^−3; VT/fP (TSPO [5]; Thalamus): 113.6±25.7 ml × cm^−3; VT (TSPO [5]; [10]): 2.1±0.4 ml × cm^−3; VT/fP (TSPO [5]; [10]): 100.7±24.0 ml × cm^−3

Q: What does the source list for COc1ccc(OC)c(CN(C(=O)CF)c2ccccc2Oc2ccccc2)c1 [PBR06]?
A: Ki (TSPO [6]): 1 nM; fold higher in vitro affinity than PBR28 (TSPO [7]): 2.5 fold

Q: Which results are given for COc1ccccc1CN(C(C)=O)c1cnccc1Oc1ccccc1 [PBR28]?
A: Ki (TSPO [6]): 2.5 nM; log D [8]: 3.0; fold lower affinity in non-binders than in the majority (90%) of the population (TSPO [9]): about 50 fold
